In data set [1] the test system is DIO male Golden Syrian hamsters. Nature of the data set: Oral glucose tolerance test in DIO hamsters. Conditions: TRC210258 6 mg/kg intraperitoneal, sitagliptin 3 mg/kg oral. In kind it is in vivo, hamster. In outline: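 Hamsters made obese on 45% kcal-fat diet for 8±2 weeks. Double-dummy dosing: i.p. vehicle 0.9% Na-CMC + 0.1% Tween-80 in PBS pH 7.4, oral vehicle 0.5% Tween-80 + 0.5% Na-CMC in water. Oral glucose tolerance test done during treatment. Retro-orbital sampling under mild anaesthesia into K-EDTA. Plasma glucose by autoanalyzer; insulin by hamster-specific ELISA.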

Data set [2] in a line: Pharmacokinetics in DIO hamsters. Format: in vivo, hamster.
For a further data set, the target named is T1, human TGR5 receptor (Homo sapiens, UniProt Q8TDU6).
T1 sequence (Q8TDU6 1-330): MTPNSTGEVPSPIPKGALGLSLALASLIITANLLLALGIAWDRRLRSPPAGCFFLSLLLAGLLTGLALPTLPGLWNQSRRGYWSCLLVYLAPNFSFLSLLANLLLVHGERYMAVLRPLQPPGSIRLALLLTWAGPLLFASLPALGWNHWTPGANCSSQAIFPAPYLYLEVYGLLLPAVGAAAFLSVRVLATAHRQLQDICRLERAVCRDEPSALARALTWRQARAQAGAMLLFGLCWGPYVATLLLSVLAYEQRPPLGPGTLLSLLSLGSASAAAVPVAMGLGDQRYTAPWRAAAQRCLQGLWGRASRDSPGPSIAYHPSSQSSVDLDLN
Format: cell-based.

For data set [3], the system named is NCI-H716 human enteroendocrine cell line. Nature of the data set: TGR5-mediated GLP1 secretion. Format: cell-based. Particulars: NCI-H716 cells, 1 hour, in presence of 0.05% sitagliptin; versus vehicle. In outline:
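NCI-H716 human enteroendocrine cells exposed 1 h to vehicle, test compound or lithocholic acid (positive control), with 0.05% DPP-4 inhibitor sitagliptin present. Active GLP1 in culture supernatant measured by ELISA, expressed in pM. Two experiments, each in duplicate, averaged.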

Data set [4] concerns high-fat DIO C57bl/6J mice. Nature of the data set: Glycemic control. Format: in vivo, mouse. Conditions: 4 weeks of treatment, 9 mg/kg oral once daily. In outline:
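DIO C57bl/6J males on 45% kcal-fat diet for 8±2 weeks before study, diet continued. Oral dosing once daily for 4 weeks in 0.5% w/v Tween-80 + 0.5% w/v Na-CMC in water. OGTT: 6 h fast, dose, 0-min sample 15 min later, glucose 2 g/kg, tail-snip samples at 15–120 min. K-EDTA plasma; glucose by autoanalyzer, fasting insulin by rat/mouse ELISA.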

For data set [5], the system named is DIO male Golden Syrian hamsters. The data set is described as follows: Plasma lipid parameters in high fat-fed DIO hamsters, experiment C. Conditions: end of treatment week 5, 6 mg/kg intraperitoneal. Format: in vivo, hamster.
The nature of data set [6]: Pharmacokinetics in DIO mice. Format: in vivo, mouse.
The subject of data set [7] is DIO male Golden Syrian hamsters. Nature of the data set: Oral fat tolerance test. Format: in vivo, hamster. Particulars: week 4, 6 mg/kg intraperitoneal. An outline of the steps:
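Male Golden Syrian hamsters fed 45% kcal-fat diet for 8±2 weeks. Test compound given i.p. in 0.9% Na-CMC + 0.1% Tween-80 in PBS pH 7.4, with oral vehicle dummy. At end of week 4: 6 h fast, pre-load sample, oral olive oil 5 mL/kg, samples at 60–240 min. Retro-orbital bleeds under mild anaesthesia; K-EDTA plasma triglyceride by autoanalyzer.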

[8] abbreviates: DIO hamsters, 6 mg/kg intraperitoneally, mean ± standard deviation.
Setting [9] is: DIO mice, 9 mg/kg orally, mean ± standard deviation.

`N[C@@H](CC(=O)N1CCn2c(nnc2C(F)(F)F)C1)Cc1cc(F)c(F)cc1F` [sitagliptin, reference compound]: in data set [1], the “AUC(0–120 min) for insulin in oral glucose tolerance test” value is on record as “higher”.
Broadly, the Tmax is the time at which the peak concentration occurs. The term Cmax denotes the peak of the concentration-time curve. A word on the EC50: it is the concentration needed to bring the measured effect to its halfway point. Low readings indicate a more potent agent, high ones a less potent agent. With `CN(C(=O)c1c(Oc2ccc(F)cc2)nc2ncccn12)c1ccc(Cl)cc1` [TRC210258, N-(4-chlorophenyl)-2-(4-fluorophenoxy)-N-methylimidazo [1,2-a] pyrimidine-3-carboxamide], in data set [2] (setting [8]), the AUClast was determined as 726.2 ± 223.8 ng·h/mL and the time to peak (Tmax) turned out to be 1.5 ± 0.71 h. For the same molecule, the concentration in data set [2] (Golden Syrian, hamster, plasma, ip, 6 mg/kg) peaked (Cmax) at 78.7 ± 31.8 ng/mL. Also, the “oral bioavailability in hamsters compared with mice” value in data set [2] (hamster, oral) is recorded as “lower oral bioavailability”. Moreover, it took 221 nM to reach a half-maximal effect at human TGR5 receptor (EC50). Moreover, in data set [3], the GLP1 secretion result is recorded as “significant induction of GLP1 secretion”. Further, the “AUC(0–120 min) for insulin in oral glucose tolerance test” value in data set [1] is listed as “higher”. For the same molecule, the “Homeostasis Model of Assessment-Insulin Resistance (HOMA-IR)” value in data set [4] is “trend toward amelioration”. Further, in data set [5], the “improvement (reduction) in LDL cholesterol vs vehicle control” value came to 26.2%, the “improvement (reduction) in non-HDL cholesterol vs vehicle control” value worked out at 32%, the “improvement (reduction) in total cholesterol vs vehicle control” value turned out to be 25.4% and the “improvement (reduction) in triglycerides vs vehicle control” value is on record as 28.3%. For the same molecule, the Cmax in data set [6] (C57bl/6J, mouse, plasma, po, 9 mg/kg) came to 59.4 ± 22.2 ng/mL. Also, in data set [6] (setting [9]), the AUClast stood at 525.7 ± 127.0 ng·h/mL and the Tmax worked out at 2.25 ± 1.25 h. The “time taken to reach peak plasma triglyceride levels after oral fat loading” value in data set [7] came out at 120 min.

Source of the values: paper PMC3873233 (Diabetes, Metabolic Syndrome and Obesity: Targets and …, 2013).
